Assay outcomes (PubChem BioAssay)
Compounds with a hit are over-represented: about 9.4% of the library has one in this group of screens.
L major viab: Leishmania major promastigote growth inhibition. 200,000 compounds, 9% hits. Leishmania major promastigotes, resazurin fluorescence viability. AID 1063. inhibition, % at 10 µM; in the data active = inhibition above about 50%;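 also: promastigotes grown with compound for 44 hours at 28 °C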
Beta apoptosis: blocks beta cell apoptosis; protection from apoptosis, % (concentration not given with the values); AID 435005; INS-1E cytokine-induced death, ATP luminescence, 48 h; percent of positive-control rescue, neutral wells zero; 300,000 compounds, 0.8% hits;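 active = Every replicate reaches about 75%, or at least half do and their mean reaches it too, limit read from the data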;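 also: 0% = cytokine-treated negative control wells and 100% = positive control rescue; higher means more ATP so stronger rescue from cytokine killing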
SKKanGAS inh: inhibitors of SKKanGAS S. pyogenes growth in kanamycin (SK-promoter or general growth effect); BacTiter-Glo, 6 h; inhibition, % at 7.5 µM; 300,000 compounds, 1.3% hits;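 active = mean replicate score, as percent of positive control median, at least 50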;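 also: strain carries kanamycin resistance gene driven by streptokinase promoter and grows in 40 µg/ml kanamycin; loss of luminescence reflects streptokinase promoter inhibition or plain growth inhibition; 0% = median of DMSO wells and 100% = positive control at its reference dose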
T cruzi repl: blocks replication of Trypanosoma cruzi | T. cruzi beta-gal in NIH3T3, luminescence, 90 h | inhibition, % (no concentration beside the values) | 300,000 compounds, 1.4% hits | AID 1885;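 active = mean inhibition across valid replicates above about 55%, limit read from the data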;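 also: signal also drops with host cell toxicity which is not excluded here; 0% = plate median of DMSO wells and 100% = zero luminescence signal; higher percent means less beta-gal luminescence so fewer parasites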
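Material: NIH/3T3 host cells with β-galactosidase reporter T. cruzi; Input: 5,000 host fibroblasts per well; Medium: DMEM, 2% fetal bovine serum; Compound: 50 nL DMSO compound solution per well; Schedule: 3 h host attachment, then at least 90 h co-culture; Detection: luminescent β-galactosidase signal after 60 min lysis.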
CSC inhib: cancer stem cell inhibition; cancer stem cell-like cells viability, luminescence; inhibition, % at 7.5 µM; 300,000 compounds, 1.1% hits; AID 2717; in the data active = inhibition above about 75%; tested in HMLE shEcad cells
Mdm2 MdmX PPI: human Mdm2/MdmX binding inhibition; 330,000 compounds, 3% hits; SaOS-2 split-luciferase Mdm2/MdmX complementation, luminescence; AID 485346; inhibition, % at 8 µM; O15151+Q00987;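 active = inhibition of at least 50% at 8 µM in the primary screen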
Target sequence (O15151 whole entry, looked up): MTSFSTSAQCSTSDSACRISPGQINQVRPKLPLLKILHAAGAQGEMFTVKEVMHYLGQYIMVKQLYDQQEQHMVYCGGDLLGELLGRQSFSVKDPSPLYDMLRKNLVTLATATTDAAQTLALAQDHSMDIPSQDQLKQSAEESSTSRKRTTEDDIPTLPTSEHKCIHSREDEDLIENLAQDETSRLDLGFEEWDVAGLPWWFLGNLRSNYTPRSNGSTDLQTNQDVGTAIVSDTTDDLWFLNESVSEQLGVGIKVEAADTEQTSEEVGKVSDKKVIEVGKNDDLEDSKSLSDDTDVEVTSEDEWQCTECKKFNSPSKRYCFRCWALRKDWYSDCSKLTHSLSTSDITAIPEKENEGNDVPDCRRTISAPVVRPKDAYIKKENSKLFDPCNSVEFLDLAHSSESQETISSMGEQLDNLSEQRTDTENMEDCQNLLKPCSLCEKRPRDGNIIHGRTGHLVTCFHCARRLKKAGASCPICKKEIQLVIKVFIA
Target sequence (Q00987 whole entry, looked up): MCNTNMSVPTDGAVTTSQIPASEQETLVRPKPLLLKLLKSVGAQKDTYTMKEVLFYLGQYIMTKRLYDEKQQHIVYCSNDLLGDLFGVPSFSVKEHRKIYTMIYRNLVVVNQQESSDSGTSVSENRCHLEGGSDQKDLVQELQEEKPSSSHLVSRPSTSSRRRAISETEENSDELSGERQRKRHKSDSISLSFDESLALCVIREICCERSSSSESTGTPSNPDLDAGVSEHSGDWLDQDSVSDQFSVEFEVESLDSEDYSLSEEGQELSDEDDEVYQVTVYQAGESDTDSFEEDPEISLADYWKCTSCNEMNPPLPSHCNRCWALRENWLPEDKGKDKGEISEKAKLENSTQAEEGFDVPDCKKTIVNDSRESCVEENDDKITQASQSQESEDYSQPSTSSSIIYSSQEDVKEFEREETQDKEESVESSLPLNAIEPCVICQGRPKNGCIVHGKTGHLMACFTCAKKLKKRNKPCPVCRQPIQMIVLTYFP
Mdm2-MdmX conf: human Mdm2/MdmX binding inhibition, confirmed; shares compounds with Mdm2 MdmX PPI; luminescent assay; inhibition, % at 8 µM; 10,000 compounds, 55% hits; AID 489028; in the data active = inhibition above about 40%
Full FLuc ctr: inhibits full-length luciferase, flagging false Mdm2/MdmX hits | shares compounds with Mdm2 MdmX PPI | SaOS-2 full-length luciferase counterscreen, luminescence | inhibition, % at 8 µM | 6,200 compounds, 77% hits | AID 504607;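 active = mean inhibition at 8 µM reaching about 37%, which flags the compound as non-specific, limit read from the data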;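 also: p53-null SaOS-2 cells with luciferase driven by a doxycycline-inducible promoter; compound on cells about two nights before reading with doxycycline added after day one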
Active calls of the source: *; ? = inconclusive; . = no result shown.

SMILES | L major viab | Beta apoptosis | SKKanGAS inh | T cruzi repl | CSC inhib | Mdm2 MdmX PPI | Mdm2-MdmX conf | Full FLuc ctr
CN1C(=O)NC(c2ccccc2)(C(F)(F)F)S/C1=C(/C#N)c1nnc(N2CCOCC2)n1-c1ccccc1 (centres undefined) | -5 | 2 | ? | -11 | 0 | 50* | 18 | .
COc1cccc(NC(=O)c2ccc(N3C(=O)C4CC=CCC4C3=O)cc2)c1 (centres undefined) | . | -5 | 13 | 14 | 5 | 7 | . | .
COc1ccc(CCNc2nnc(Sc3nnnn3-c3ccccc3)s2)cc1OC | 40 | 15 | -2 | 8 | -3 | 79* | 70* | 83*
COc1ccc2nc(C)cc(Nc3ccc(N4CCN(C)CC4)cc3)c2c1 | . | 73 | 7 | 45 | 22 | 99* | 90* | 36*
COc1ccc(S(=O)(=O)N2CCCCCC2)cc1C(=O)N(C)Cc1cccs1 | . | -5 | -6 | 7 | -7 | 19 | . | .
CN(C)CC(C(=O)c1ccccc1)c1ccccc1 (centres undefined) | 100* | 106* | -5 | 58* | 54 | 100* | 85* | 52*
COC(=O)c1ccc2nc(C)cc(Nc3ccccc3C)c2c1 | 49 | 6 | -1 | 12 | -11 | 11 | . | .
COc1ccc(NC(=S)N(CCCN2CCOCC2)Cc2ccco2)cc1 | -8 | -7 | -3 | -5 | . | -13 | . | .
Cc1cc(C)cc(NC(=O)NCC2CCN(Cc3cc(C)ccc3C)CC2)c1 | . | 1 | 2 | 13 | 2 | 50* | 36 | .
COc1ccc(NCC(=O)Nc2ccc(Br)cc2F)c(OC)c1 | . | 16 | 1 | 49 | 10 | 27 | . | .
O=C(CSc1c2c(nc3cc(Cl)ccc13)CCCC2)NCCCN1CCOCC1 | 32 | -1 | -10 | 7 | -5 | 22 | . | .
c1ccc(CN2CCC(N3CCN(Cc4ccc5c(c4)OCO5)CC3)CC2)cc1 | . | 2 | 2 | 30 | 24 | 36 | . | .
Fc1ccccc1-c1nc(-c2ccc(Br)o2)no1 | . | -3 | -1 | 22 | 3 | -145 | . | .
COc1cccc2cc(C(=O)NCc3ccccc3Cl)c(=O)oc12 | . | . | 3 | 3 | -14 | -11 | . | .
COc1ccccc1NC(=O)NCC1CC1(Cl)Cl (centres undefined) | . | -2 | -9 | -13 | 13 | -27 | . | .
O=C(NCC(c1cccnc1)N1CCOCC1)Nc1ccccc1 (centres undefined) | -5 | -10 | 3 | -3 | -4 | 4 | . | .
O=C(CCCCCCC(=O)Nc1ccccc1)NO | . | -4 | 2 | -11 | 106* | 50* | 34 | .
O=C(Nc1cccnc1)c1ccc(N2CCOCC2)c([N+](=O)[O-])c1 | . | -10 | -7 | -6 | -20 | -3 | . | .
Clc1ccc2nc(N3CCCCC3)[nH]c2c1 | 22 | -2 | 1 | 10 | . | -175 | . | .
CCOC(=O)C1=CN(Cc2cccc(-c3ccc(Cl)nc3)c2)S(=O)(=O)N(C)C1C (centres undefined) | . | . | . | . | . | 1 | . | .
C=C1CCC[C@]2(C)C[C@H]3OC(=O)C(CN(Cc4ccc(OC)c(OC)c4)CC(C)O)[C@H]3CC12 (some centres undefined) | . | -44 | 1 | -22 | 14 | 68* | 48* | 40*
C/C(=N\NC(=O)CCC(=O)Nc1ccc(C)c(C)c1)C1CC1 | . | -5 | . | . | -2 | -3 | . | .
Cn1nnnc1Sc1ncnc2scc(-c3ccc[nH]3)c12 | . | -61 | . | . | 41 | 69* | 47* | 29
COc1ccc(Cl)cc1-c1nc(-c2ccc(Br)o2)no1 | -6 | 3 | 1 | -10 | 0 | 51* | 20 | .
COc1ccc(C2CC(=O)c3cnc(NC(=O)c4ccccc4)nc3C2)c(OC)c1 (centres undefined) | 39 | 2 | 18 | -8 | 9 | 58* | 41* | 71*
O=Cc1ccc(C(=O)OCC(=O)NC(=O)Nc2ccccc2F)cc1 | . | 0 | . | . | -7 | 21 | . | .
COc1cccc2c1C(=O)c1c(O)c3c(c(O)c1C2=O)C[C@](O)(C(C)=O)C[C@H]3O[C@@H]1C[C@@H](N)[C@@H](O)[C@@H](C)O1 | . | 44 | 102* | 47 | 74 | 100* | 100* | -1
